Test results taken from PubChem BioAssay.
The source made the active and inactive calls.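 Rule for the calls, unless noted: active = fluorescence slope higher than the sample average by over 3 SD (cut at about -0.22 in these data, passing the limit was not always enough); inactive = the rest.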

Columns and labels:
[1] = inhibitors of TNFa-induced NFkB p65 translocation, primary screen, imaging, HUVEC, MLSMR starter and 10KST1 sets (AID 438;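 active = inhibition above 20% together with a positive visual image hit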;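 note: compound added about 3h40 before a 20 min TNFalpha stimulation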;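 for inhibition: signal is the nuclear over cytoplasmic p65 intensity ratio per well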); conditions: HUVEC TNFa-induced p65 nuclear translocation; cell count: measured here: nuclei count (cytotoxicity indicator), at 2.08 µM; inhibition: at 2 µM, stronger effect = higher value, 0% TNFa-plus-vehicle, 100% no-TNFa wells
[2] = reduction of polyQ htt aggregates in cells – imaging, exon1htt(103Q)mCFP cells, high-content imaging, primary screen (AID 483;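 active = visual image review flags a hit and inhibition of aggregation exceeds 20%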;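 note: compound exposure lasted 3 days before fixation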;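 for nuclei count: percent of the per-plate median nuclei count of sample wells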); conditions: exon1htt(103Q)mCFP cell line, aggregate imaging, at 2 µM; inhibition of aggregation: stronger effect = higher value; nuclei count: measured here: cell count, toxicity
[3] = endothelial E-selectin expression blockers – imaging, HUVEC, immunofluorescence, MLSMR starter and 10KST1 sets, primary screen (AID 487;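 active = visually confirmed hit in the image check and inhibition above 20%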;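 for inhibition: signal is fraction of cell area covered by stained E-selectin grains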;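 for nuclei count: 100% = median nuclei count of all wells on the same plate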); conditions: HUVEC TNFalpha-induced E-selectin immunofluorescence imaging, at 2 µM; inhibition: stronger effect = higher value; nuclei count: measured here: cell number, toxicity
[4] = molecular target: Voltage-gated potassium channel subunit beta-2 (Rattus norvegicus) (UniProt P62483); assay: inhibitors of rat Kvbeta2 reductase activity – biochemical, NADPH fluorescence, primary screen (AID 622); conditions: recombinant KvBeta, 4-cyanobenzaldehyde reduction, at 10 µM, stronger effect = higher value;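 note: slope of raw intensity against log time taken from 70 to 1610 s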
[5] = molecular target: Voltage-gated potassium channel subunit beta-2 (Rattus norvegicus) (UniProt P62483); assay: enhancers of rat Kvbeta2 NADPH turnover – biochemical, NADPH fluorescence, primary screen (AID 623;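 active = NADPH fluorescence slope more negative than the mean of all samples by about 3 SD, 99.7% confidence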;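 note: fluorescence intensity change per second fitted from 20 to 320 s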); conditions: Recombinant KvBeta, NADPH fluorescence decrease slope, 10 min; at 10 µM; stronger effect = lower value
[6] = molecular target: Muscarinic acetylcholine receptor M4 (Homo sapiens) (UniProt P08173); assay: M4-linked GIRK flux change, two-sided – cell-based, HEK293 M4/GIRK, thallium flux, BTC-AM, M4 allosteric agonist project, primary screen (AID 625;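 active = fluorescence slope after compound addition differing from the mean of all tested samples at 99.7% confidence, mostly higher but some lower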;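 note: thallium influx through GIRK channels coupled to M4 in HEK293 cells with BTC-AM dye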); conditions: at 10 µM, actives lie on both sides
Procedure, shortened: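 assay system = HEK293 cells with M4 receptor and GIRK channels | medium = pH 7.3 thallium assay buffer | doses = 10 µM final, single point | timing = cells overnight at 37 °C, BTC-AM loading 1 h, reads 2 min total | signal = BTC-AM fluorescence, 1 Hz kinetic reads | read-out = post-addition slope, 15–24 s, of baseline-normalized fluorescence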

[7] = blockers of RIG-like receptor reporter activation – cell-based, Sendai virus stimulus, luciferase, 10K MLSCN set, TLR/RLR signaling modifier project, primary screen (AID 602276;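 active = inhibition at or above 50% at 10 µM; inactive = inhibition below 50%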;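 note: firefly luciferase from ISG56 promoter only with Renilla not read in this screen; 0% = Sendai virus plus DMSO and 100% = medium plus DMSO without virus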); conditions: HEK293 RL24 IRF3 luciferase reporter, at 10 µM, stronger effect = higher value
[8] = TLR3 IRF3 reporter activation blockers – cell-based, poly I:C stimulus, luciferase, 10K MLSCN set, primary screen (AID 602277;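 active = inhibition of the reporter signal at or above 50%; inactive = inhibition below 50%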); conditions: HEK293-TLR3 RL24 IRF3 luciferase reporter, at 10 µM, stronger effect = higher value

Chain of Voltage-gated potassium channel subunit beta-2 (Rattus norvegicus) (P62483 whole entry, looked up): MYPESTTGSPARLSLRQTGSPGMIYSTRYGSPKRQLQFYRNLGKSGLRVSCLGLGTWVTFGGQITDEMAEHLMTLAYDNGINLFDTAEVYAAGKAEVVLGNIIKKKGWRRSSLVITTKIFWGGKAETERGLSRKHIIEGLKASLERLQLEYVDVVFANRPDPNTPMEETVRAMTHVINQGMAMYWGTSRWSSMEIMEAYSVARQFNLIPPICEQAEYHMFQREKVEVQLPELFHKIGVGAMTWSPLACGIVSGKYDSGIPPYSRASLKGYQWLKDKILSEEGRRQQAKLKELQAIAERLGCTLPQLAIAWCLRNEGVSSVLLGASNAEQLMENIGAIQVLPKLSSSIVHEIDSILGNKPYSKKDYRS
Chain of Muscarinic acetylcholine receptor M4 (Homo sapiens) (P08173 whole entry, looked up): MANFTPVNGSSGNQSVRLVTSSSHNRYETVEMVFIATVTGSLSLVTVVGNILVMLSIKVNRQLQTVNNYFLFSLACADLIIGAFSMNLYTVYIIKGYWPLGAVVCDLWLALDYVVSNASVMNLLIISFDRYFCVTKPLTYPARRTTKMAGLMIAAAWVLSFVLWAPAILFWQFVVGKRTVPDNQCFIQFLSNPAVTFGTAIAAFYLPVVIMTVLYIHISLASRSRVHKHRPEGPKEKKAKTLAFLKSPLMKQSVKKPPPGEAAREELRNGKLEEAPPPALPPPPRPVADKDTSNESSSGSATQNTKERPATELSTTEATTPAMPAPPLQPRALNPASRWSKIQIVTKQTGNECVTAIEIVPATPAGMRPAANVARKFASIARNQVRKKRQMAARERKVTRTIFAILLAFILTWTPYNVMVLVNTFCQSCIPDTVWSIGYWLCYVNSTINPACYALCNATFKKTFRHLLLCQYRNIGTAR

Row | Compound | cell count [1] | inhibition [1] | inhibition of aggregation [2] | nuclei count [2] [%] | inhibition [3] | nuclei count [3] [%] | fluorescence slope [4] | NADPH fluorescence slope [5] | fluorescence slope [6] | inhibition [7] | inhibition [8]
1 | O=C(c1ccccc1)c1ccc(N2CCOCC2)c(NC(=O)c2ccco2)c1 | 318 | -13% (inactive) | -8.7% (inactive) | 114 | -23.2% (inactive) | 119 | -0.421 (inactive) | 1e-05 (inactive) | 0.0062 (inactive) | 14.1% (inactive) | 17.3% (inactive)
2 | CCOC(=O)C1CCN(C(=O)Nc2ccc3snnc3c2)CC1 | 408 | 5.7% (inactive) | 5% (inactive) | 89.8 | -38.5% (inactive) | 107 | -0.206 (inactive) | -2.9e-05 (inactive) | 0.00565 (inactive) | 13.9% (inactive) | 10.8% (inactive)
3 | COc1cc(C(=O)N2CCC(c3nc(-c4cccnc4)no3)CC2)cc(OC)c1OC | 651 | -29.6% (inactive) | 2.1% (inactive) | 110 | -33.4% (inactive) | 102 | -0.28 (inactive) | -1.2e-05 (inactive) | 0.00617 (inactive) | 5.18% (inactive) | 24.5% (inactive)
4 | N#Cc1c(NC(=O)COC(=O)C2CC3C=CC2C3)oc(-c2ccccc2)c1-c1ccccc1 (stereo not drawn) | 282 | 18.4% (inactive) | -7.7% (inactive) | 95.7 | -44.1% (inactive) | 94.6 | -0.399 (inactive) | -0.000409 (inactive) | 0.00531 (inactive) | -1.94% (inactive) | 99% (active)
5 | COC(=O)c1ccc2c(=O)n(Cc3ccco3)c(SCC(=O)Nc3ccc(C)c(Cl)c3)nc2c1 | 445 | 5% (inactive) | 10.1% (inactive) | 115 | 4.9% (inactive) | 91 | -0.436 (inactive) | -2.2e-05 (inactive) | 0.00926 (inactive) | 13.7% (inactive) | 28.2% (inactive)
6 | CCCC(C)C(=O)Nc1ccc(C(N)=O)cc1 (stereo not drawn) | 668 | 0.5% (inactive) | 1% (inactive) | 110 | 22.4% (inactive) | 87 | -0.272 (inactive) | -3.2e-05 (inactive) | 0.00544 (inactive) | 11.2% (inactive) | 13.5% (inactive)
7 | CCOC(=O)N1CCN(c2cc3[nH]c(=S)[nH]c3cc2F)CC1 | 792 | 0% (inactive) | -5.7% (inactive) | 104 | -135% (inactive) | 136 | -0.525 (inactive) | -2.4e-05 (inactive) | 0.00501 (inactive) | 17.8% (inactive) | 20.8% (inactive)
8 | O=C(NC1CC2CCC1C2)c1ccc(CN2CCOCC2)cc1 (stereo not drawn) | 362 | 6.1% (inactive) | 4.3% (inactive) | 91.8 | -7.2% (inactive) | 99.5 | -0.466 (inactive) | -5.1e-05 (inactive) | 0.0046 (inactive) | -25.1% (inactive) | -53.4% (inactive)
9 | COc1ccc(CN(C)CC(=O)c2c(N)n(Cc3ccccc3)c(=O)n(C)c2=O)c(OC)c1 | 459 | -21.4% (inactive) | -15.1% (inactive) | 103 | 2.2% (inactive) | 98.3 | -0.579 (inactive) | -1.3e-05 (inactive) | 0.00645 (inactive) | 17.1% (inactive) | 24.3% (inactive)
10 | COC(=O)c1sccc1NC(=O)c1ccncc1 | 467 | 5.7% (inactive) | 7.5% (inactive) | 103 | -36.5% (inactive) | 122 | -0.49 (inactive) | -3.8e-05 (inactive) | 0.00518 (inactive) | 12% (inactive) | -9.7% (inactive)
11 | CN(C)S(=O)(=O)n1cnc(-c2ccccc2)c1-c1ccccc1 | 382 | 2.8% (inactive) | 10.1% (inactive) | 100 | -26.1% (inactive) | 107 | -0.497 (inactive) | -9.7e-06 (inactive) | 0.00475 (inactive) | 11.2% (inactive) | 20.5% (inactive)
12 | COC(=O)c1cc(OC)c(OC)cc1NC(=O)CC1CCCCC1 | 291 | -8.9% (inactive) | 0.4% (inactive) | 84.5 | 36.1% (inactive) | 73.5 | -0.558 (inactive) | -2.3e-05 (inactive) | 0.00549 (inactive) | 11.3% (inactive) | 11.2% (inactive)
13 | CC1=C(C#N)C(c2ccc3ncccc3c2)C(C#N)=C(C)N1 | 641 | 1.7% (inactive) | -43.5% (inactive) | 130 | -66.3% (inactive) | 110 | -0.44 (inactive) | 1.3e-05 (inactive) | 0.0045 (inactive) | 5.74% (inactive) | 5.72% (inactive)
14 | CCOc1ccc2nc(NC(=O)C(NS(=O)(=O)c3cccs3)C(C)C)sc2c1 (stereo not drawn) | 390 | 10% (inactive) | 6.2% (inactive) | 105 | -146% (inactive) | 122 | -0.423 (inactive) | 2.6e-05 (inactive) | 0.00543 (inactive) | 18.1% (inactive) | 20.4% (inactive)
15 | CCCOc1cc(C)c(S(=O)(=O)N2CCN(C)CC2)cc1C | 443 | 10.6% (inactive) | 12.8% (inactive) | 100 | -11.9% (inactive) | 96.1 | -0.57 (inactive) | -3.7e-05 (inactive) | 0.00349 (inactive) | 7.65% (inactive) | 10.4% (inactive)
16 | COc1ccccc1NC(=O)N1c2ccc(F)cc2CCC1C (stereo not drawn) | 407 | -2.5% (inactive) | 2.1% (inactive) | 108 | -58.6% (inactive) | 111 | -0.567 (inactive) | -5e-06 (inactive) | 0.00635 (inactive) | 16.7% (inactive) | 24.1% (inactive)
17 | C=CCN1C(=O)/C(=C2\SC(N3CCOCC3)=NC2=O)c2cc(Br)ccc21 | 418 | 3.5% (inactive) | 22.3% (inactive) | 100 | -76% (inactive) | 86.1 | -0.519 (inactive) | -8.4e-05 (inactive) | 0.00286 (inactive) | -11.1% (inactive) | -37.3% (inactive)
18 | COC(=O)c1ccc(COc2ncnc3c(Cl)cc(Cl)cc23)o1 | 406 | -5% (inactive) | 25.5% (inactive) | 74.4 | 59.9% (inactive) | 78.8 | -0.433 (inactive) | -0.000426 (inactive) | 0.00494 (inactive) | 2.59% (inactive) | 1.58% (inactive)
19 | CN(C(=O)COC(=O)C1CCN(S(=O)(=O)c2cccs2)CC1)C1CCS(=O)(=O)C1 (stereo not drawn) | 385 | -2.7% (inactive) | 6% (inactive) | 51.8 | -190% (inactive) | 120 | -0.571 (inactive) | -4.2e-05 (inactive) | 0.00447 (inactive) | -5.26% (inactive) | 1.49% (inactive)
20 | CCn1cc(C(=O)Nc2cc3c(cc2NC(C)=O)OCCO3)c(=O)c2ccc(C)nc21 | 315 | 5.7% (inactive) | -17.4% (inactive) | 114 | -39.4% (inactive) | 115 | -0.49 (inactive) | -0.000144 (active) | 0.00463 (inactive) | 18.1% (inactive) | 16.9% (inactive)
21 | COc1ccc(-c2cc(C(=O)NCCc3ccccc3)no2)cc1OC | 364 | -23% (inactive) | -2.1% (inactive) | 98.3 | -58.5% (inactive) | 105 | -0.298 (inactive) | -2.2e-05 (inactive) | 0.00599 (inactive) | 7.88% (inactive) | -6.93% (inactive)
22 | CCCCc1ccc(NC(=O)COCC)cc1 | 366 | -2.7% (inactive) | -8.1% (inactive) | 110 | -34.5% (inactive) | 98.4 | -0.585 (inactive) | 1.7e-05 (inactive) | 0.00366 (inactive) | -24.8% (inactive) | -77.1% (inactive)
23 | COC(=O)c1cc(Br)c(=O)n(CCN2CCOCC2)c1 | 563 | 5.4% (inactive) | 1.7% (inactive) | 96.1 | 5.8% (inactive) | 104 | -0.43 (inactive) | -6.4e-05 (inactive) | 0.00578 (inactive) | 13% (inactive) | 20.6% (inactive)
24 | Cc1cc(C)n2nc3nc(N4CCCCC4)nc(-c4ccco4)c3c2n1 | 315 | -2.2% (inactive) | -24.4% (inactive) | 105 | -260% (inactive) | 86.7 | -0.433 (inactive) | 1e-05 (inactive) | 0.00465 (inactive) | 12.6% (inactive) | 2.12% (inactive)
25 | CCCc1cc(=O)n2[nH]cnc2n1 | 285 | 11.4% (inactive) | -16% (inactive) | 80 | -11.2% (inactive) | 101 | -0.285 (inactive) | -1.5e-05 (inactive) | 0.00663 (inactive) | 11% (inactive) | 19.9% (inactive)
26 | CN1CCN(CCCNC(=O)C2CC(=O)N(C3CCCCC3)C2)CC1 (stereo not drawn) | 259 | -1.7% (inactive) | 2.4% (inactive) | 98 | 15.5% (inactive) | 89.4 | -0.548 (inactive) | -4.3e-05 (inactive) | 0.00645 (inactive) | 14.4% (inactive) | 13.7% (inactive)
27 | COc1cccc(CNC(=O)C2CCN(S(=O)(=O)c3ccc(F)cc3)CC2)c1 | 603 | 9.6% (inactive) | 5.3% (inactive) | 103 | -47.8% (inactive) | 123 | -0.553 (inactive) | -5.5e-05 (inactive) | 0.00553 (inactive) | 19.5% (inactive) | 20.1% (inactive)
28 | Clc1ccc(Cc2nn3c(-c4ccncc4)nnc3s2)cc1 | 322 | -5.1% (inactive) | 5.5% (inactive) | 83.3 | -102% (inactive) | 110 | -0.523 (inactive) | -0.000147 (inactive) | 0.00382 (inactive) | -1.37% (inactive) | -9.67% (inactive)
